HTRA1 inh: inhibitors of human serine peptidase HTRA1 | inhibition, % at 5.96 µM | Q92743 | 340,000 tested, 0.5% active | recombinant HTRA1, FP-rhodamine activity-based probe, fluorescence polarization | AID 504803; in the data active = inhibition above about 36%
Target sequence (Q92743 whole entry, looked up): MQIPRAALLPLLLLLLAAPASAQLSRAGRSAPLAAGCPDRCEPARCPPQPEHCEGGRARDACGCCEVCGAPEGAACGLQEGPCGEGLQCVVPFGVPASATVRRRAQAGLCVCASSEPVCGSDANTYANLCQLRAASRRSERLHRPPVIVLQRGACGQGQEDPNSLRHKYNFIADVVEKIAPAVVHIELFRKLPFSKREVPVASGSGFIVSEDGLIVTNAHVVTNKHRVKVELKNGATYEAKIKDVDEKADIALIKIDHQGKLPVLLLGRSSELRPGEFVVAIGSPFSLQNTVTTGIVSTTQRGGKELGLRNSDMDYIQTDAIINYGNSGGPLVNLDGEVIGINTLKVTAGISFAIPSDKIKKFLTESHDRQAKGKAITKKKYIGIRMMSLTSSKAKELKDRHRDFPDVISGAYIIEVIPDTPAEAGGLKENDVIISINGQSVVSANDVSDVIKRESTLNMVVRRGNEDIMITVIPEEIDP
mABHD4 FP: inhibitors of mouse ABHD4 | 370,000 tested, 0.54% active | AID 720543 | inhibition, % at 8.92 µM | purified mABHD4, FP-Rh probe fluorescence polarization;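 active = inhibition exceeding the mean over every tested compound plus 3 SD, cut at about 30% in these data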
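Doses – 8.92 µM, single dose · Material – wild-type mouse ABHD4 protein · Replication – single well per compound (singlicate) · Measure – percent inhibition of probe binding, normalized to plate controls · Schedule – 45 min compound pre-incubation plus 60 min probe step, 25 °C · Detection – fluorescence polarization with parallel and perpendicular emission, 525/598 nm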
DAGLB inhibitor: diacylglycerol lipase beta (human) inhibition. Q8NCG7. HEK293T DAGLB membrane lysate, EnzChek fluorogenic substrate. inhibition, % at 5.17 µM. 340,000 tested, 0.059% active; in the data active = inhibition above about 34%
SIAE primary: blocks human sialic acid acetylesterase | Q9HAT2 | 370,000 tested, 0.69% active | inhibition, % at 9.66 µM | SIAE FP-Rh probe binding, fluorescence polarization;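 active = inhibition above a cutoff: mean of compounds within the control limits plus 3 SD of those, cut at about 17% in these data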
TCR CD3 inh: human TCR-CD3 binding inhibition | AID 651800 | 360,000 tested, 0.37% active | TAMRA-labeled TCR probe fluorescence, biochemical | inhibition, % at 9.4 µM; in the data active = inhibition above about 19%;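 also: recombinant mutant TCR 2C K166C tagged with TAMRA read by polarization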
SIAE inh conf: human SIAE inhibition, confirmation; shares compounds with SIAE primary; SIAE FP-Rh activity-based probe, fluorescence polarization; inhibition, % at 9.66 µM; 2,300 tested, 13% active; AID 1117263;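 active = mean inhibition of the replicates above the hit cutoff set in the primary screen, cut at about 17% in these data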;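 also: inhibitors lower polarization as more probe stays unbound to SIAE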
Of the large screens only hits and unclear results are named; the others gave an inactive call (follow-up assays come after a bar, where shown). A selection: hits, their analogues and other compounds. The true share with any hit is near 1.6%.

CN[C@H]1C[C@H]2c3[nH]c4c(-c5cccc(C)c5)cccc4c3CCN2C[C@H]1[C@H](C)O	none (no result: HTRA1 inh, DAGLB inhibitor, TCR CD3 inh)
Cc1cn2c(=O)c3ncn(C4OC(CO)C(O)C4O)c3n(C)c2n1 (stereo not drawn)	none (no result: HTRA1 inh, DAGLB inhibitor)
CCOc1ccc(Nc2nc(N)c([N+](=O)[O-])c(NCc3ccccc3)n2)cc1	SIAE primary 20.2 | SIAE inh conf 31.6
CC(=O)Nc1ccc(C(=O)CN2C(=O)NC3(CCOc4ccccc43)C2=O)c(F)c1 (stereo not drawn)	SIAE primary 19 | SIAE inh conf inactive
CC(C)(C)CCN1CCC(CN2CCNC2=S)CC1	SIAE primary 18 | SIAE inh conf inactive
COc1ccc(-n2c(=S)[nH]c3cc(C(=O)Nc4cc(OC)c(OC)c(OC)c4)ccc3c2=O)c(OC)c1	SIAE primary 17 | SIAE inh conf inactive
COC(=O)C1CN(Cc2ccc(F)cc2)CCS(=O)(=O)N1Cc1ccc(OC)cc1 (stereo not drawn)	none (no result: HTRA1 inh, DAGLB inhibitor, TCR CD3 inh)
O=C(c1ccc(Cn2c(=O)[nH]c3ccccc3c2=O)cc1)N1CCN(c2ccccn2)CC1	none
CCN(CC)C(=O)c1cn(-c2cccc(OC)c2)c(=O)c2ccccc12	SIAE primary 21 | SIAE inh conf inactive
O=C(/C=C/c1ccc(-c2ccccc2)cc1)NC1=NCCS1	none (no result: HTRA1 inh, DAGLB inhibitor, TCR CD3 inh)
O=C(NCCO)c1cc2ccccc2cc1O	none
CCCC1CCC2(CC1)CCC2OC(=S)Nc1ccccc1OC (stereo not drawn)	none (no result: HTRA1 inh, DAGLB inhibitor, TCR CD3 inh)
CC1=NN(c2ccc(C(=O)O)cc2)C(=O)/C1=C/c1ccc(-c2ccccc2F)o1	none (no result: mABHD4 FP, SIAE primary, TCR CD3 inh)
O=[N+]([O-])c1ccc(/C=N/Nc2ccnc3cc(Cl)ccc23)o1	SIAE primary 20.2 | SIAE inh conf inactive
Cc1ccc(N(C)C)cc1	none (no result: HTRA1 inh, DAGLB inhibitor)
Nc1cc2[nH]c(=O)c3ccccc3c2cc1[N+](=O)[O-]	none
O=C(NCC(=O)N1CCN(c2ncccn2)CC1)c1ccc(F)cc1	SIAE primary 22 | SIAE inh conf inactive
Cc1cccc(-n2c(O)c(C=Nc3ccc(O)cc3)c3ccccc3c2=O)n1	none
CC(C)C[C@H]1COc2cccc(F)c2S(=O)(=O)N1Cc1cn(Cc2ccc(C(F)(F)F)cc2)nn1	none (no result: HTRA1 inh, DAGLB inhibitor, TCR CD3 inh)
Cc1cc(C)cc(N/C(N)=N/c2nc(C)cc(C)n2)c1	SIAE primary 22.6 | SIAE inh conf inactive
CCn1c(SCC(=O)Nc2ccc(OC)c(OC)c2)nc2c(c1=O)SCC2	SIAE primary 19 | SIAE inh conf inactive
Nc1ccc(C2=Nc3cccc4cccc(c34)N2)cc1	SIAE primary 24 | SIAE inh conf inactive
COc1ccccc1N(C)S(=O)(=O)c1ccc(C(=O)OCC(=O)N(C)c2ccccc2)cc1	none
NNC(=O)c1cc2c(s1)CCCCCC2	none
CC(=O)Nc1cc(-c2ccc(N3CCN(C)CC3)cc2)cn2c(-c3ccc(F)c(Cl)c3)cnc12	SIAE primary 18 (no result: HTRA1 inh, DAGLB inhibitor) | SIAE inh conf inactive
Cc1ccc(NS(=O)(=O)c2ccc3c(c2)C(=O)c2ccccc2C3=O)c(C)c1	SIAE primary 18.4 | SIAE inh conf inactive
COc1ccc(/C(C)=N/N=C2/NC(=O)CC(C(=O)O)S2)cc1 (stereo not drawn)	SIAE primary 22 | SIAE inh conf inactive
CC1=NN(c2cccc([N+](=O)[O-])c2)C(=O)C1	SIAE primary 17.3 | SIAE inh conf inactive
CC1=CC(C)(C)Nc2ccc(OC(=O)CN3C(=O)c4cccc5cccc(c45)C3=O)cc21	SIAE primary 19 | SIAE inh conf inactive
COc1ccc2[nH]c3c(c2c1)CCN[C@]31C(=O)N(Cc2cn(Cc3ccccc3)nn2)c2ccc(F)cc21	none (no result: HTRA1 inh, DAGLB inhibitor, TCR CD3 inh)
CCCCNC(=O)CS(=O)Cc1nc(-c2cccc(C)c2)oc1C (stereo not drawn)	SIAE primary 26 | SIAE inh conf inactive
Cc1ccccc1CN1[C@@H](C)[C@H](c2ccccc2)Oc2cccc(NCCc3ccccc3)c2S1(=O)=O	none (no result: HTRA1 inh, DAGLB inhibitor)
COCCNc1nc(NCc2cccc(OC)c2)c2sc(-c3ccccc3)cc2n1	SIAE primary 34 (no result: HTRA1 inh, DAGLB inhibitor) | SIAE inh conf 31
O=C(NNC(=S)NC(=O)c1ccco1)c1ccc(NC(=O)c2ccccc2)cc1	none
O=C(NCCc1ccccc1)OCc1cn(Cc2cccc(Cl)c2)nn1	none (no result: HTRA1 inh, DAGLB inhibitor, TCR CD3 inh)
CCC(=O)Nc1cccc(-c2cc3ccccc3oc2=O)c1	none
O=C(Nc1ccc(Nc2ccccc2)cc1)c1ccc(Cl)cc1[N+](=O)[O-]	SIAE primary 21 (no result: HTRA1 inh, DAGLB inhibitor) | SIAE inh conf inactive
c1ccc(COCCc2cn(Cc3ccccc3)c3ccccc23)cc1	none (no result: HTRA1 inh, DAGLB inhibitor)
Cc1ccc(C(=O)N2CC=C(c3ccccc3)CC2)s1	SIAE primary 19 | SIAE inh conf inactive

Bioassay records (PubChem)
